Reference: ChEMBL document CHEMBL1139766, “Discovery of potent and orally bioavailable heterocycle-based beta3-adrenergic receptor agonists, potential therapeutics for the treatment of obesity” (Bioorg Med Chem Lett, 2007)
pEC50, pKi: −log10 of the molar value.

Tests used:
[1] = Half life in dog; format: ADME, organism-based, Canis lupus familiaris; conditions: in vivo
Summary of the method: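 Half-life determined after IV dosing in dog.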

[2] = Clearance in dog; format: ADME, organism-based, Canis lupus familiaris; conditions: in vivo
[3] = Volume of distribution at steady state in dog; format: ADME, organism-based, Canis lupus familiaris; conditions: in vivo, read-out: Vdss
Rattus norvegicus [4] = assay: Increase in oxygen consumption in rat at 0.3 mg/kg, po after 120 mins; format: functional
Summary of the method: (§1)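 Rats dosed orally (0.3, 1, 3, 10 mg/kg). Baseline O2 consumption recorded every 10 min for 3 h, then dosing with compound or vehicle and 2 h further recording. Values excluded when ambulatory activity was >100 counts/10 min, along with the first five values of the run and the first value after dosing. Change taken over 0–120 min.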

Rattus norvegicus [5] = assay: Increase in oxygen consumption in rat at 1.0 mg/kg, po after 120 mins; format: functional; summary of the method: as §1
Rattus norvegicus [6] = species: Rattus norvegicus; assay: Increase in oxygen consumption in rat after 120 mins; format: functional; conditions: 2 h; summary of the method: as §1
Rattus norvegicus [7] = assay: Increase in heart rate in rat at 10 mg/kg; format: functional
[8] = molecular target: T1, Beta-3 adrenergic receptor (Homo sapiens, UniProt P13945); assay: Agonist activity at human adrenergic beta-3 receptor expressed in CHO cells assessed as cAMP production; format: functional, cell-based
Summary of the method: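 cAMP accumulation measured in CHO cells expressing cloned human β3-AR. Potency given as EC50; intrinsic activity (IA) expressed as % of isoproterenol maximum. Compounds with EC50 < 100 nM and IA > 50% tested at least twice in functional assays.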
Target sequence in this assay (P13945 whole entry): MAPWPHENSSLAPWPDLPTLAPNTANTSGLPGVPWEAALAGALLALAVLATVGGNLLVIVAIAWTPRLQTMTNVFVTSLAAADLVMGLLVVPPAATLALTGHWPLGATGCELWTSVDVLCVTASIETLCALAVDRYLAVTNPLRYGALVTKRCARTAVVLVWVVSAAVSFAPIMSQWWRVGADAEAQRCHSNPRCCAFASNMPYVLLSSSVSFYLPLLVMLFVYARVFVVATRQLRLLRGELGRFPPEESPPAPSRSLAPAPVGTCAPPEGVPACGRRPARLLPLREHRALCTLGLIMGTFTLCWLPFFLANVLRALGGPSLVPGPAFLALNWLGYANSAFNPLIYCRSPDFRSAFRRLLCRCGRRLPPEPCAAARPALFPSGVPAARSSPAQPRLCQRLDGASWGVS

[9] = molecular target: T1, Beta-3 adrenergic receptor; assay: Intrinsic activity at human adrenergic beta-3 receptor expressed in CHO cells assessed as cAMP production relative to isoproterenol; format: functional, cell-based
Summary of the method: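 Functional readout was cAMP levels in Chinese hamster ovary cells expressing the cloned human β3 receptor. Intrinsic activity is given as a percentage of the isoproterenol maximum. Compounds with EC50 < 100 nM and IA > 50% were tested at least twice.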
Target sequence in this assay (P13945 whole entry, looked up): as the sequence (P13945 whole entry) above

[10] = molecular target: Beta-2 adrenergic receptor (Homo sapiens, UniProt P07550); assay: Displacement of [125I]iodocyanopindolol from human adrenergic beta-2 receptor expressed in CHO cells; format: cell-based
[11] = molecular target: Beta-1 adrenergic receptor (Homo sapiens, UniProt P08588); assay: Displacement of [125I]iodocyanopindolol from human adrenergic beta-1 receptor expressed in CHO cells; format: cell-based
Homo sapiens = species: Homo sapiens; assay: Selectivity for human adrenergic beta-3 receptor over human adrenergic beta-1 receptor
Summary of the method: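 Selectivity came from radioligand binding on membranes of CHO cells expressing cloned human β1 or β3 receptors, using 125I-iodocyanopindolol. The β3 value is the high-affinity agonist-site KiH, taken from a two-site competition fit. The ratio is β1 Ki over β3 Ki.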

Rattus norvegicus [12] = assay: Increase in oxygen consumption in rat at 3 mg/kg, po after 120 mins; format: functional; summary of the method: as §1
Rattus norvegicus [13] = assay: Increase in oxygen consumption in rat at 10 mg/kg, po after 120 mins; format: functional; summary of the method: as §1
[14] = Oral bioavailability in rat; format: ADME, organism-based; conditions: in vivo
[15] = Half life in rat; format: ADME, organism-based; conditions: in vivo
Summary of the method: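 Half-life determined after IV dosing in rat.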

[16] = Clearance in rat; format: ADME, organism-based; conditions: in vivo
[17] = Volume of distribution at steady state in rat; format: ADME, organism-based; conditions: in vivo, read-out: Vdss
[18] = Oral bioavailability in dog; format: ADME, organism-based, Canis lupus familiaris; conditions: in vivo
[19] = Solubility in phosphate buffer at pH 6.5; format: physicochemical
Summary of the method: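 Solubility measured in phosphate buffer at pH 6.5.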

[20] = molecular target: Beta-3 adrenergic receptor (Rattus norvegicus, UniProt P26255); assay: Agonist activity at rat adrenergic beta-3 receptor assessed as cAMP production; format: functional
[21] = molecular target: Beta-3 adrenergic receptor (Rattus norvegicus) (UniProt P26255); assay: Intrinsic activity at rat adrenergic beta-3 receptor assessed as cAMP production relative to isoproterenol; format: functional
Chain of Beta-3 adrenergic receptor (Rattus norvegicus) (P26255 whole entry): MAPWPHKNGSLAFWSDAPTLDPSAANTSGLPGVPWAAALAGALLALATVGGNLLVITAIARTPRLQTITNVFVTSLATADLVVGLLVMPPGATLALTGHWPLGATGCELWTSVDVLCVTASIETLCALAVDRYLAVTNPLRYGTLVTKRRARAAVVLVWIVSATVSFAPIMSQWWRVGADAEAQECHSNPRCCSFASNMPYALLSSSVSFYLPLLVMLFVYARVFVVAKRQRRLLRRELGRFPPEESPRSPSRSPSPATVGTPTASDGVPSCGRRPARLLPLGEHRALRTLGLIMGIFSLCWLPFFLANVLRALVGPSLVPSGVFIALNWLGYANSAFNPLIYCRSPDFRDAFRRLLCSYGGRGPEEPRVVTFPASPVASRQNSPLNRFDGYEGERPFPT

Chain of Beta-2 adrenergic receptor (P07550 whole entry): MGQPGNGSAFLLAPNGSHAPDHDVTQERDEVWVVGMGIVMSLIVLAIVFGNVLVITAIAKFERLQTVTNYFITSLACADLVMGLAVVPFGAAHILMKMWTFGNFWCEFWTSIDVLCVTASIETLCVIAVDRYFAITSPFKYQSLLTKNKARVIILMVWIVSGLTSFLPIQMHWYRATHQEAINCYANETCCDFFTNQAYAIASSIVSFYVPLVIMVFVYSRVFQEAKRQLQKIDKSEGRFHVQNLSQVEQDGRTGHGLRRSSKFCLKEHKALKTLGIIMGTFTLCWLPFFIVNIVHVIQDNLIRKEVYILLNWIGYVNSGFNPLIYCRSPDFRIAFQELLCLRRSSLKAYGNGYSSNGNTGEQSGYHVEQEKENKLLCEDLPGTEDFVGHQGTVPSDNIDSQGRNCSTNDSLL
Chain of Beta-1 adrenergic receptor (P08588 whole entry): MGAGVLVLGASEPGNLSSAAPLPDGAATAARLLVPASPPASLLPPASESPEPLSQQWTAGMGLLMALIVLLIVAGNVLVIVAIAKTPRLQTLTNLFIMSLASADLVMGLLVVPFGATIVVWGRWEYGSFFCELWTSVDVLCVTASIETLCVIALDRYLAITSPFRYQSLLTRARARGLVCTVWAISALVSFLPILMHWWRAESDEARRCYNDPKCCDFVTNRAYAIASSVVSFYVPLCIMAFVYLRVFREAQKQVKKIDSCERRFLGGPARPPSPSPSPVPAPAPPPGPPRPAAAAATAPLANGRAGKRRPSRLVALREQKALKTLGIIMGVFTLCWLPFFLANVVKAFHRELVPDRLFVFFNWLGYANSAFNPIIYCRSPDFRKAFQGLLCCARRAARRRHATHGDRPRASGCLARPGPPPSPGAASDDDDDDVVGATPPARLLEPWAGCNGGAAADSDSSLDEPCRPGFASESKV
Chain of Beta-3 adrenergic receptor (Rattus norvegicus, UniProt P26255) (P26255 whole entry): as the sequence (P26255 whole entry) above

Row | SMILES | pEC50 [8] | Intrinsic activity [9] [%] | pKi [11] | also measured
1 | O[C@@H](CNCCOc1ccc(-c2cocn2)cc1)c1cccnc1 | 7.70 | 94 | 6.70 | half-life [1]: 5.1 h; clearance [2]: 6 mL/min/kg; Vd [3]: 2.8 L/kg; Activity (Rattus norvegicus [4]): 8%; Activity (Rattus norvegicus [5]): 11%; ED20 (Rattus norvegicus [6]): 2 mg/kg; Activity (Rattus norvegicus [7]): 10%; pKi [10]: 8.00; Ratio Ki (Homo sapiens): 20; Activity (Rattus norvegicus [12]): 29%; Activity (Rattus norvegicus [13]): 42%; bioavailability [14]: 66%; half-life [15]: 1.4 h; clearance [16]: 13 mL/min/kg; Vd [17]: 0.89 L/kg; bioavailability [18]: 59%
2 | O[C@@H](CNCCOc1ccc(-c2csc(-c3ccncc3)n2)cc1)c1cccnc1 | 7.19 | 106 | 7.01 | –
3 | OCc1nc(-c2ccc(OCCNC[C@H](O)c3cccnc3)cc2)co1 | 7.38 | 94 | 6.57 | pKi [10]: 7.52; Ratio Ki (Homo sapiens): 8.6
4 | O[C@@H](CNCCOc1ccc(-c2csc(C(F)(F)F)n2)cc1)c1cccnc1 | 6.70 | 150 | 7.00 | –
5 | CC(C)c1nc(-c2ccc(OCCNC[C@H](O)c3cccnc3)cc2)co1 | 7.24 | 135 | 6.44 | pKi [10]: 7.31; Ratio Ki (Homo sapiens): 7.4
6 | COCc1nc(-c2ccc(OCCNC[C@H](O)c3cccnc3)cc2)co1 | 7.33 | 110 | 6.68 | –
7 | CCc1nc(-c2ccc(CCNC[C@H](O)c3ccc(Cl)c(NS(C)(=O)=O)c3)cc2)cs1 | 6.89 | 95 | – | –
8 | O[C@@H](CNCCc1ccc(-c2csc(-c3cccnc3)n2)cc1)c1cccnc1 | 5.92 | 106 | – | –
9 | Cc1nc(-c2ccc(OCCNC[C@H](O)c3cccnc3)cc2)c(C)o1 | 6.22 | 75 | 5.81 | –
10 | O=S(=O)(Nc1ccc(CCNC[C@H](O)c2cccnc2)cc1)c1ccc(-c2nc(-c3ccc(C(F)(F)F)cc3)cs2)cc1 | – | 92 | – | –
11 | O[C@@H](CNCCOc1ccc(-c2csc(-c3cccnc3)n2)cc1)c1cccnc1 | 6.92 | 121 | 6.92 | –
12 | Cc1nc(-c2ccc(CCNC[C@H](O)c3ccc(Cl)c(NS(C)(=O)=O)c3)cc2)cs1 | 6.64 | 121 | – | –
13 | O[C@@H](CNCCOc1ccc(-c2csc(-c3ccccc3)n2)cc1)c1cccnc1 | 6.24 | 53 | 6.82 | pKi [10]: 6.30
14 | Cc1ocnc1-c1ccc(OCCNC[C@H](O)c2cccnc2)cc1 | 6.51 | 80 | 6.77 | –
15 | Cc1nc(-c2ccc(OCCNC[C@H](O)c3cccnc3)cc2)co1 | 7.43 | 111 | 6.40 | pKi [10]: 7.68; Ratio Ki (Homo sapiens): 19
16 | O[C@@H](CNCCc1ccc(-c2csc(-c3ccccc3)n2)cc1)c1cccnc1 | 5.56 | 108 | – | –
17 | O[C@@H](CNCCOc1ccc(-c2cnco2)cc1)c1cccnc1 | 6.70 | 98 | – | –
18 | O[C@@H](CNCCOc1ccc(-c2csc(C3CCCC3)n2)cc1)c1cccnc1 | 6.54 | 159 | 6.89 | –
19 | CCc1nc(-c2ccc(OCCNC[C@H](O)c3cccnc3)cc2)co1 | 7.24 | 133 | 6.40 | pKi [10]: 7.43; Ratio Ki (Homo sapiens): 11
20 | CCc1nc(-c2ccc(OCCNC[C@H](O)c3cccnc3)cc2)cs1 | 6.77 | 106 | 7.43 | –
21 | O[C@@H](CNCCOc1ccc(-c2cscn2)cc1)c1cccnc1 | 7.57 | 85 | 6.85 | pKi [10]: 8.00; solubility [19]: > 10000 µg/mL; Ratio Ki (Homo sapiens): 14.2; Activity (Rattus norvegicus [12]): 11%; pEC50 [20]: 7.59; Intrinsic activity [21]: 104%
22 | CCc1nc(-c2ccc(CCNC[C@H](O)c3cccnc3)cc2)cs1 | 5.65 | 80 | – | –
23 | O[C@@H](CNCCc1ccc(-c2csc(C(F)(F)F)n2)cc1)c1cccnc1 | 5.35 | 94 | – | –
24 | O[C@@H](CNCCOc1ccc(-c2ncco2)cc1)c1cccnc1 | 6.28 | 24 | – | –
25 | Cc1nc(-c2ccc(CCNC[C@H](O)c3cccnc3)cc2)cs1 | 5.87 | 55 | – | –
26 | Cc1nc(-c2ccc(OCCNC[C@H](O)c3cccnc3)cc2)cs1 | 6.77 | 106 | 7.00 | pKi [10]: 6.92; Ratio Ki (Homo sapiens): 0.8; Activity (Rattus norvegicus [12]): 20%; Activity (Rattus norvegicus [13]): 32%; pEC50 [20]: 7.89; Intrinsic activity [21]: 113%
27 | CS(=O)(=O)Nc1cc([C@@H](O)CNCCc2ccc(-c3csc(-c4ccccc4)n3)cc2)ccc1Cl | 6.31 | 70 | – | –
28 | O[C@@H](CNCCOc1ccc(-c2coc(COCc3ccccc3)n2)cc1)c1cccnc1 | 6.66 | 137 | 7.30 | –
